Assay outcomes as filed in PubChem.
Apaf-1 inh – inhibitors of human Apaf-1 apoptosome, primary screen, biochemical, DEVD-Rh110 fluorescence, uHTS; reconstituted apoptosome caspase-3 activity; inhibition, % at 20 µM; 330,000 tested, 0.71% active; active means inhibition of at least 40% at 20 µM
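Material: cell-free apoptosome with Apaf-1, procaspase-3 and caspase-9; Buffer or medium: Hepes pH 7.5 with detergent and BSA; Reagent: cytochrome c trigger plus (Z-DEVD)2-Rh110 caspase-3 substrate; Times: compound with Apaf-1, dATP, procaspase-3 30 min, then 50 min reaction, room temperature; Technique: Rh110 fluorescence intensity.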
iPSC survival up – enhancers of single-cell hiPSC survival, primary screen, ATPlite luminescence. survival enhancement, % at 20 µM. 360,000 tested, 0.044% active. 100% = ROCK inhibitor wells, 0% = DMSO; in the data active means survival enhancement above about 18%;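 further: cells exposed to compounds for 16 hours before the ATP read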
UBC13 inh – UBC13 polyubiquitin chain formation inhibitors, primary screen, biochemical, TR-FRET, uHTS | AID 485273, 2010 | 330,000 tested, 0.47% active | Ubiquitin-conjugating enzyme E2 N (Homo sapiens), P61088 | inhibition, % at 20 µM; in the data active means inhibition above about 45%, passing the limit was not always enough
Target sequence (P61088 whole entry, looked up): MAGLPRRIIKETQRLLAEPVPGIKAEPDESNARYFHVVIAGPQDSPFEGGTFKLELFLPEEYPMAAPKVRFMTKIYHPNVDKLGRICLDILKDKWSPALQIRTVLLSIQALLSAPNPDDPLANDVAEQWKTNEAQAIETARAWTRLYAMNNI
MIN6 prolif – inducers of MIN6 beta-cell proliferation, primary screen, ATP luminescence, uHTS; MIN6 cells proliferation, ATPlite luminescence, 48 h; cells starved in 0.2% serum; 100% = growth in 10% serum; proliferation, % at 10 µM; 330,000 tested, 0.29% active;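 active means compounds whose signal lies at least 3.5 SD above the mean of all wells on their plate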
MPTP inh – mitochondrial permeability transition pore inhibitors, primary screen, biochemical, isolated mouse mitochondria, absorbance | Ca2+ swelling absorbance, 30 min | inhibition, % at 10 µM | AID 602449, 2012 | 360,000 tested, 1.4% active;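 active means inhibition of 50% or more, scaled per plate between neutral and stimulator controls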
Exocytosis inh – LAMP-1 surface exposure blockers, TALL-104 cells – cell-based, flow cytometry, MLPCN library, primary screen; TALL-104 LAMP-1 surface exposure; cells stimulated with thapsigargin and PMA; inhibition, % at 10 µM; 360,000 tested, 0.66% active; AID 651702, 2012;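 active means inhibition above about 55%, limit read from the data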
Rh123 counter – fluorescence retest of MPTP screen hits in isolated mitochondria, single concentration; shares compounds with MPTP inh; membrane potential, Rhodamine 123 fluorescence; inhibition, % at 10 µM; 5,000 tested, 78% active; in the data active means inhibition above about 22%
MPTP swell DR – mitochondrial permeability transition pore inhibitors, dose response, biochemical, absorbance, uHTS hits | 780 tested, 58% active | isolated mitochondria swelling | IC50, µM | shares compounds with MPTP inh; in the data active means IC50 below about 20 µM
MPTP cs DR – fluorescent counter-screen in isolated mitochondria, dose response, counter-screen for MPTP inhibitor project, biochemical, fluorescence, uHTS hits; AID 651564, 2012; IC50, µM; 780 tested, 49% active; isolated mitochondria counterscreen, fluorescence read-out; shares compounds with MPTP inh; in the data active means IC50 below about 80 µM
A number is an active result. A selection: hits, their analogues and other compounds. The true share with any hit is near 3%.

How did COc1cc(/C=C(\C#N)c2nc3ccccc3[nH]2)cc(Br)c1OCc1ccc(F)cc1 do in these assays?
Apaf-1 inh: inactive; iPSC survival up: inactive; UBC13 inh: inactive; MIN6 prolif: inactive; MPTP inh: inactive; Exocytosis inh: inactive

What do the screens show for `O=[N+]([O-])c1cc(Br)c(O)c(/C=N/Nc2nnnn2-c2cccc3ccccc23)c1`?
Apaf-1 inh: inactive; iPSC survival up: inactive; UBC13 inh: inactive; MIN6 prolif: inactive; MPTP inh: 56; Exocytosis inh: inactive; Rh123 counter: 34

How did CC(C)c1ccc(C2NC(=O)c3ccccc3O2)cc1 (stereo not drawn) do in these assays?
Apaf-1 inh: inactive; iPSC survival up: inactive; UBC13 inh: inactive; MIN6 prolif: inactive; MPTP inh: inactive; Exocytosis inh: inactive

What do the screens show for `Cc1ccc(NC(=S)NC(NC(=O)N(C)C)C(Cl)(Cl)Cl)cc1` (stereo not drawn)?
Apaf-1 inh: inactive; iPSC survival up: inactive; UBC13 inh: inactive; MIN6 prolif: inactive; MPTP inh: inactive; Exocytosis inh: inactive

How did O=C(/C=C/c1ccccc1)NC(NC(=S)Nc1ccc(C(=O)O)cc1)C(Cl)(Cl)Cl (stereo not drawn) do in these assays?
Apaf-1 inh: inactive; iPSC survival up: inactive; UBC13 inh: inactive; MIN6 prolif: inactive; MPTP inh: inactive; Exocytosis inh: inactive

How did CC(C)c1cccc(C(C)C)c1NC(=S)Nc1cccc(Cl)c1 do in these assays?
Apaf-1 inh: inactive; iPSC survival up: inactive; UBC13 inh: inactive; MIN6 prolif: inactive; MPTP inh: 88; Exocytosis inh: inactive; Rh123 counter: 90

What do the screens show for `Cc1cccc(C(=O)N[C@H](C(=O)NCCc2ccc(S(N)(=O)=O)cc2)C(C)C)c1`?
Apaf-1 inh: inactive; iPSC survival up: inactive; UBC13 inh: inactive; MIN6 prolif: inactive; MPTP inh: inactive; Exocytosis inh: inactive

What do the screens show for `N=c1c2c(-c3ccccc3)c(-c3ccccc3)n(Cc3ccco3)c2ncn1CCCN1CCOCC1`?
Apaf-1 inh: inactive; iPSC survival up: inactive; UBC13 inh: inactive; MIN6 prolif: inactive; MPTP inh: 71; Exocytosis inh: inactive; Rh123 counter: inactive

What do the screens show for `Cc1ccc(C(CNS(=O)(=O)c2ccc(Br)cc2)N2CCN(C)CC2)cc1` (stereo not drawn)?
Apaf-1 inh: inactive; iPSC survival up: inactive; UBC13 inh: inactive; MIN6 prolif: inactive; MPTP inh: 77.8; Exocytosis inh: inactive; Rh123 counter: inactive; MPTP swell DR: 13.3; MPTP cs DR: inactive

What do the screens show for `COc1ccc(/C=N/N=C2/SCC(=O)N2Cc2ccccc2)cc1`?
Apaf-1 inh: inactive; iPSC survival up: inactive; UBC13 inh: inactive; MIN6 prolif: inactive; MPTP inh: inactive; Exocytosis inh: inactive

How did CCOC(=O)c1sc(NC(=O)Nc2ccccc2)cc1C do in these assays?
Apaf-1 inh: inactive; iPSC survival up: inactive; UBC13 inh: inactive; MIN6 prolif: inactive; MPTP inh: 94; Exocytosis inh: inactive; Rh123 counter: 70

How did O=C1C2C3C=CC(C3)C2C(=O)N1Cc1ccccc1 (stereo not drawn) do in these assays?
Apaf-1 inh: inactive; iPSC survival up: inactive; UBC13 inh: inactive; MIN6 prolif: inactive; MPTP inh: inactive; Exocytosis inh: inactive

Results for C/C(=N/NC(=O)c1ccc(Br)s1)c1cccnc1 ?
Apaf-1 inh: inactive; iPSC survival up: inactive; UBC13 inh: inactive; MIN6 prolif: inactive; MPTP inh: inactive; Exocytosis inh: inactive

How did Cc1nc2ccccn2c1-c1ccnn1S(=O)(=O)c1ccc(F)cc1 do in these assays?
Apaf-1 inh: inactive; iPSC survival up: inactive; UBC13 inh: inactive; MIN6 prolif: inactive; MPTP inh: 79; Exocytosis inh: inactive; Rh123 counter: 48

What do the screens show for `CN1CCN(c2ccc(CNS(=O)(=O)Cc3cccc(C(F)(F)F)c3)cc2)CC1`?
Apaf-1 inh: inactive; iPSC survival up: inactive; UBC13 inh: inactive; MIN6 prolif: inactive; MPTP inh: 84; Exocytosis inh: inactive; Rh123 counter: 86

What do the screens show for `O=C1/C(=C/c2ccc(O)cc2)SC(=S)N1CC1CCCO1` (stereo not drawn)?
Apaf-1 inh: inactive; iPSC survival up: inactive; UBC13 inh: inactive; MIN6 prolif: inactive; MPTP inh: 60; Exocytosis inh: inactive; Rh123 counter: 70

What do the screens show for `CC(C)c1ccc(COc2ccc(C(=O)N3CCOCC3)cc2)cc1`?
Apaf-1 inh: inactive; iPSC survival up: inactive; UBC13 inh: inactive; MIN6 prolif: inactive; MPTP inh: 67; Exocytosis inh: inactive; Rh123 counter: 49

What do the screens show for `O=C(Nc1ccc(Cl)cc1)Nc1cccnc1`?
Apaf-1 inh: inactive; iPSC survival up: inactive; UBC13 inh: inactive; MIN6 prolif: inactive; MPTP inh: 64; Exocytosis inh: inactive; Rh123 counter: 83

What do the screens show for `Cc1ccc(S(=O)(=O)Nc2nc3ccccc3nc2Nc2cccc(S(=O)(=O)N3CCCC3)c2)cc1`?
Apaf-1 inh: inactive; iPSC survival up: inactive; UBC13 inh: inactive; MIN6 prolif: inactive; MPTP inh: 82; Exocytosis inh: inactive; Rh123 counter: 41

Results for Cc1ccc(NC(=S)NC(NC(=O)C(C)(C)C)C(Cl)(Cl)Cl)c(C)c1 (stereo not drawn) ?
Apaf-1 inh: inactive; iPSC survival up: inactive; UBC13 inh: inactive; MIN6 prolif: inactive; MPTP inh: 57; Exocytosis inh: inactive; Rh123 counter: 64

Results for COc1ccc(N2CCN(C(=O)c3ccc4c(c3)CCN4S(C)(=O)=O)CC2)cc1 ?
iPSC survival up: inactive; MPTP inh: inactive; Exocytosis inh: inactive

What do the screens show for `O=[N+]([O-])c1cccc(S(=O)(=O)Nc2ccc(S(=O)(=O)N3CCCC3)cc2)c1`?
Apaf-1 inh: inactive; iPSC survival up: inactive; UBC13 inh: inactive; MIN6 prolif: inactive; MPTP inh: inactive; Exocytosis inh: inactive

Results for COc1ccc(C(=O)/C(C#N)=N/Nc2ccc([N+](=O)[O-])cc2)cc1 ?
Apaf-1 inh: inactive; iPSC survival up: inactive; UBC13 inh: inactive; MIN6 prolif: inactive; MPTP inh: 100; Exocytosis inh: inactive; Rh123 counter: 86

What do the screens show for `Fc1cccc2sc(Nc3nc4c(F)cccc4s3)nc12`?
Apaf-1 inh: inactive; iPSC survival up: inactive; UBC13 inh: inactive; MIN6 prolif: inactive; MPTP inh: 56; Exocytosis inh: inactive; Rh123 counter: 69
